Screening results as filed in PubChem BioAssay.
Hits are enriched below; roughly 6.4% of the tested compounds scored in any of these assays.
PLK1 inh: human PLK1 kinase inhibitors, primary screen, biochemical, TR-FRET. Serine/threonine-protein kinase PLK1 (Homo sapiens), P53350. recombinant PLK1 kinase, TR-FRET peptide phosphorylation. inhibition, % at 10 µM. 0.53% of 97,000 active;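 active = inhibition of 50% or more in the single-concentration screen; inactive = inhibition below 50%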;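 note: 0% = DMSO max control and 100% = H-89 dihydrochloride min control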
Target sequence (P53350 whole entry, looked up): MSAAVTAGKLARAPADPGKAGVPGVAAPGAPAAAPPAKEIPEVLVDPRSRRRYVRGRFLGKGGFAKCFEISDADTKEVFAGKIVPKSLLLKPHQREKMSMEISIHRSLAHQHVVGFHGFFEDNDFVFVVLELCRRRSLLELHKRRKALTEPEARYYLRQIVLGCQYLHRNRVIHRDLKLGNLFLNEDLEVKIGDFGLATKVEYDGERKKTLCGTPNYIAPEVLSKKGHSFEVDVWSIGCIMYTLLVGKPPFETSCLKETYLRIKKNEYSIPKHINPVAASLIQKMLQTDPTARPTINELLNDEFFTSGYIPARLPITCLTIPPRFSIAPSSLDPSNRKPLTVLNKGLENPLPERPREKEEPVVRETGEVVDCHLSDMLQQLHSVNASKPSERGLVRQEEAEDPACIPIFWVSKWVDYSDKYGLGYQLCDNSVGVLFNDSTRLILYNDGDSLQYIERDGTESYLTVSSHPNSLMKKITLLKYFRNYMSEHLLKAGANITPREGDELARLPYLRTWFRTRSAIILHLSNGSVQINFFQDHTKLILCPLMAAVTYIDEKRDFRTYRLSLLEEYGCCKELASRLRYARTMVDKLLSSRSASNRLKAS
HIV Rev-RRE inh: HIV-1 Rev-RRE binding inhibitors, primary screen, biochemical, FRET, protein-RNA interaction; P05866; Rev peptide-RRE RNA binding; inhibition, % at 8 µM; 0.79% of 97,000 active;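 active = inhibition above the screen-wide mean plus 3 SD, cut at about 35% in these data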;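 note: 0% = median DMSO wells and 100% = median Neomycin B control wells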
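Test system – labelled RRE RNA duplex and labelled Rev peptide · Signal – fluorescein-to-Cy5 FRET, 480 nm excitation · Evaluation – % inhibition of FRET ratio versus controls · Benchmarks – DMSO low control, neomycin B high control · Incubation – 5 min RNA-compound premix plus 15 min binding step, 25 °C · Medium – HEPES pH 7.5 salt buffer with EDTA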
PostGolgi yeast: phenotypic screen on post-Golgi transport, primary screen. post-Golgi transport phenotypic cell assay. inhibition, % at 10 µM. 0.9% of 98,000 active;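 note: yeast cells grown in 1536-well plates; yeast grown about 18 h at 30C before absorbance read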
PostGolgi ctrl: growth inhibition of yeast control strain, primary screen, counter-screen for post-Golgi transport modulator project; efflux-deficient yeast background strain, growth absorbance A615, 16 h; inhibition, % at 10 µM; 5% of 98,000 active
Plk1 PBD FP: Plk1 polo box domain binding inhibitors, primary screen, biochemical, fluorescence polarization; inhibition, %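 (tested at about 20 µM)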; 0.13% of 97,000 active; Serine/threonine-protein kinase PLK1 (Homo sapiens), P53350; Plk1 PBD phosphopeptide binding; AID 693, 2007; in the data active = inhibition above about 34%, passing the limit was not always enough
EphB4 antag: EphB4-ephrin-B2 interaction antagonists, primary screen, biochemical, TNYL-RAW peptide probe, fluorescence polarization. EphB4 LBD / TNYL-RAW-Alexa532 peptide. inhibition, % at 7 µM. 0.15% of 97,000 active. AID 720, 2007;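 active = inhibition above the screen-wide mean inhibition plus 3 SD, cut at about 15% in these data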;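 note: 0% = DMSO wells and 100% = excess unlabeled TNYL-RAW peptide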
* marks the source's active call; other numbers are inactive results; [ ] = another dose, or the depositor's remark. Cut-off read from the data, not from the text of the source, unless noted: active = inhibition above about 30%; inactive = the rest.

Results for Cc1cc(NC(=O)Cc2cccs2)nn1CC(=O)NCc1ccco1 ?
PLK1 inh: -3; HIV Rev-RRE inh: 2; PostGolgi yeast: -8; PostGolgi ctrl: 2; Plk1 PBD FP: 11; EphB4 antag: -6

Results for COC(=O)c1ccccc1S(=O)(=O)N(CCCO)Cc1cc2c(C)ccc(C)c2[nH]c1=O ?
PLK1 inh: -10; HIV Rev-RRE inh: 2; PostGolgi yeast: 10; PostGolgi ctrl: 36*; Plk1 PBD FP: -3; EphB4 antag: 2

What do the screens show for `CSc1ccc(-c2nc3cnccn3c2Nc2ccc3c(c2)OCO3)cc1`?
PLK1 inh: 25; HIV Rev-RRE inh: 3; PostGolgi yeast: -11; PostGolgi ctrl: 16; Plk1 PBD FP: -5; EphB4 antag: 0

What do the screens show for `CN(C)C(=O)c1ccccc1Sc1ccc(Cl)cc1Cl`?
PLK1 inh: -10; HIV Rev-RRE inh: 3; PostGolgi yeast: -2; PostGolgi ctrl: 12; Plk1 PBD FP: -11; EphB4 antag: -3

How did Cc1nc(Cl)c(C(=O)NC(=O)Nc2cccc(C(F)(F)F)c2)c(C)c1[N+](=O)[O-] do in these assays?
PLK1 inh: -2; HIV Rev-RRE inh: 18; Plk1 PBD FP: -6; EphB4 antag: 1

Results for COc1ccc(OCC(=O)N2CCN(C(=O)COc3ccc(Br)cc3)CC2)cc1 ?
PLK1 inh: -11; HIV Rev-RRE inh: 11; PostGolgi yeast: -10; PostGolgi ctrl: 41*; Plk1 PBD FP: -24; EphB4 antag: 1

How did CC(=O)N[C@H]1C[C@@H]1c1ccccc1 do in these assays?
PLK1 inh: -8; HIV Rev-RRE inh: 8; PostGolgi yeast: -1; PostGolgi ctrl: -6; Plk1 PBD FP: 5; EphB4 antag: 0

What do the screens show for `CC(C)c1nc(N2CCN(C(=O)c3ccccc3)CC2)c(C#N)c2c1COC(C)(C)C2`?
PLK1 inh: -9; HIV Rev-RRE inh: -1; PostGolgi yeast: 20; PostGolgi ctrl: 18; Plk1 PBD FP: 15; EphB4 antag: 1

Results for Cc1cc(=O)oc2cc(OCC(=O)NCc3ccco3)ccc12 ?
PLK1 inh: -12; HIV Rev-RRE inh: 2; Plk1 PBD FP: 5; EphB4 antag: -5

What do the screens show for `O=[n+]1c2c(n([O-])c3cc(F)c(N4CCCC4)cc31)CCCC2`?
PLK1 inh: -13; HIV Rev-RRE inh: 79*[fluorescence artefact?]; PostGolgi yeast: 3; PostGolgi ctrl: 17; Plk1 PBD FP: -6; EphB4 antag: -2

How did CCOc1ccc(NC(=O)N2CCC(c3ccc(C)cc3)C2)cc1 (centres undefined) do in these assays?
PLK1 inh: -10; HIV Rev-RRE inh: 3; PostGolgi yeast: -24; PostGolgi ctrl: 36*; Plk1 PBD FP: 27; EphB4 antag: 4

What do the screens show for `CCC(C)C(NC(=O)C(C)NC(=O)CNC(=O)CNC(=O)OCc1ccccc1)C(=O)OC` (centres undefined)?
PLK1 inh: -8; HIV Rev-RRE inh: 6; Plk1 PBD FP: 1; EphB4 antag: 7

How did Cc1ccc(-n2c(C)nc3c(cnn3-c3ccc(C)c(C)c3)c2=O)cc1C do in these assays?
PLK1 inh: -20; HIV Rev-RRE inh: 8; PostGolgi yeast: 6; PostGolgi ctrl: 47*; Plk1 PBD FP: 1; EphB4 antag: -4

Results for CC(C)c1ccc(OCC(O)CN2CCN(c3ccccc3)CC2)cc1 (centres undefined) ?
PLK1 inh: -9; HIV Rev-RRE inh: 5; PostGolgi yeast: 51*; PostGolgi ctrl: 63*; Plk1 PBD FP: -14; EphB4 antag: 8

What do the screens show for `O=C(COc1ccccc1F)NC1CCN(Cc2ccccc2)CC1`?
PLK1 inh: -5; HIV Rev-RRE inh: 6; PostGolgi yeast: 54*; PostGolgi ctrl: 28; Plk1 PBD FP: -8; EphB4 antag: 8

What do the screens show for `COc1ccc(S(=O)(=O)n2nc(C)cc2C)c(C)c1C`?
PLK1 inh: -17; HIV Rev-RRE inh: -1; PostGolgi yeast: 5; PostGolgi ctrl: 19; Plk1 PBD FP: 7; EphB4 antag: 4
